{"source": "ChEMBL document CHEMBL1149742", "about": "“Displacement activity of bisbenzylisoquinoline alkaloids at striatal 3H-SCH 23390 and 3H-raclopride binding sites” (J Nat Prod, 1992)", "key": {"D(1A) dopamine receptor": {"target": "D(1A) dopamine receptor (Rattus norvegicus, UniProt P18901)", "sequence (P18901 whole entry)": "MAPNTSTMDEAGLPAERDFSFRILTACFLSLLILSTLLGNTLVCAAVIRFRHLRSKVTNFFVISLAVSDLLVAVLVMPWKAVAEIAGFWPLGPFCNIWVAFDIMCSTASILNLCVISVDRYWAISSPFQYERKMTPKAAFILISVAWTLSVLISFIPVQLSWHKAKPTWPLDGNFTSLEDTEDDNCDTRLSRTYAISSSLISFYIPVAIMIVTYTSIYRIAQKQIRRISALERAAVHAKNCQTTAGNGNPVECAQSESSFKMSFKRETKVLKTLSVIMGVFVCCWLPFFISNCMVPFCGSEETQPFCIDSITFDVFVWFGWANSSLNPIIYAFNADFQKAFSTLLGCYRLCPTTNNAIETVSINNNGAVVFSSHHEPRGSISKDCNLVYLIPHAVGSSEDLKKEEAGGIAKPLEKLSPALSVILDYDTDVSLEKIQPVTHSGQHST", "test": "Displacement of [3H]SCH23390 from dopamine D1 receptor in Wistar rat striatal membrane by liquid scintillation counting", "type": "cell membranes, Striatum", "procedure,_shortened": "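Striata from male Wistar rats (200–250 g) homogenized in 50 mM Tris-HCl pH 7.4, centrifuged twice at 20,000 g, resuspended in Tris-Mg buffer (5 mM MgSO4, 0.5 mM EDTA, 0.02% ascorbic acid). 100 µg protein incubated 1 h at 25° with 0.25 nM [3H]SCH 23390 (final), compounds at 6 or 11 concentrations 10^-9–10^-4 M. Nonspecific binding with 30 µM SK&F 38393. GF/B filtration. IC50 with 95% confidence limits by Litchfield–Wilcoxon, 4–8 determinations per concentration.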"}, "D(2) dopamine receptor": {"target": "D(2) dopamine receptor (Rattus norvegicus, UniProt P61169)", "sequence (P61169 whole entry)": "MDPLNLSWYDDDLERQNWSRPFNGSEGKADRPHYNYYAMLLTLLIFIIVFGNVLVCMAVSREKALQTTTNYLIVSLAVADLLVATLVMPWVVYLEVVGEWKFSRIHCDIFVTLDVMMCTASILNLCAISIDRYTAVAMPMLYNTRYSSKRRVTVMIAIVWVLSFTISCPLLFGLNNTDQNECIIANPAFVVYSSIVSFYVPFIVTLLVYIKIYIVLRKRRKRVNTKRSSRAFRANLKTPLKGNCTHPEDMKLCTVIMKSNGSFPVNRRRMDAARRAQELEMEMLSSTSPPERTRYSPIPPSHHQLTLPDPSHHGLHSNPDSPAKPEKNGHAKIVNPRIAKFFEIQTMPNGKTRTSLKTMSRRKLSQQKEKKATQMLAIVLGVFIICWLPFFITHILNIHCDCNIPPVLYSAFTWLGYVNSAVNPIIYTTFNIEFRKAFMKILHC", "test": "Displacement of [3H]raclopride from dopamine D2 receptor in Wistar rat striatal membrane by liquid scintillation counting", "type": "cell membranes, Striatum", "procedure,_shortened": "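Male Wistar rat (200–250 g) striatal membranes, centrifuged four times at 20,000 g, resuspended in Tris-ions buffer (120 mM NaCl, 5 mM KCl, 1 mM CaCl2, 1 mM MgCl2, 0.1% ascorbic acid, pH 7.4). 200 µg protein incubated 1 h at 25° with 0.5 nM [3H]raclopride (final), compounds at 6 or 11 concentrations 10^-9–10^-4 M. Nonspecific binding with 50 µM apomorphine. GF/B filtration. IC50 by Litchfield–Wilcoxon, 4–8 determinations per concentration.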"}, "Rattus norvegicus": {"species": "Rattus norvegicus", "test": "Selectivity ratio of IC50 for dopamine D1 receptor in Wistar rat striatal membrane to IC50 for dopamine D2 receptor in Wistar rat striatal membrane", "type": "cell membranes"}}}
{"smiles": "COc1cc2c(cc1OC)[C@@H](Cc1ccc(OC)c(Oc3ccc(C[C@H]4NCCc5cc(OC)c(OC)cc54)cc3)c1)N(C)CC2", "values": [{"measurement": "IC50", "setting": "D(1A) dopamine receptor", "value": "> 100", "unit": "µM"}, {"measurement": "IC50", "setting": "D(2) dopamine receptor", "value": "> 100", "unit": "µM"}]}
{"smiles": "COc1cc2c(cc1Oc1c(O)c(OC)cc3c1[C@H](Cc1ccc(OC)c(-c4cc(C=O)ccc4O)c1)N(C)CC3)C(=O)N(C)CC2", "values": [{"measurement": "IC50", "setting": "D(1A) dopamine receptor", "value": "> 30", "unit": "µM"}, {"measurement": "IC50", "setting": "D(2) dopamine receptor", "value": 10, "unit": "µM"}, {"measurement": "Ratio IC50", "setting": "Rattus norvegicus", "value": "> 3"}]}
{"smiles": "COc1cc2c3cc1Oc1c(O)c(OC)cc4c1[C@@H](C(=O)c1ccc(O)c(c1)-c1cc(ccc1OC)C[C@H]3N(C)CC2)N(C)CC4", "values": [{"measurement": "IC50", "setting": "D(1A) dopamine receptor", "value": 90.2, "unit": "µM"}, {"measurement": "IC50", "setting": "D(2) dopamine receptor", "value": 16.2, "unit": "µM"}, {"measurement": "Ratio IC50", "setting": "Rattus norvegicus", "value": 5.6}]}
{"smiles": "COc1ccc(C[C@H]2c3c(cc(OC)c4c3Oc3cc5c(cc3O4)CCN(C)C5=O)CCN2C)cc1-c1cc(C=O)ccc1O", "values": [{"measurement": "IC50", "setting": "D(1A) dopamine receptor", "value": "> 100", "unit": "µM"}, {"measurement": "IC50", "setting": "D(2) dopamine receptor", "value": 81.6, "unit": "µM"}, {"measurement": "Ratio IC50", "setting": "Rattus norvegicus", "value": "> 1.2"}]}
{"smiles": "COc1cc2c3cc1Oc1c(O)c(OC)cc4c1[C@H](Cc1ccc(OC)c(c1)-c1cc(ccc1O)C(=O)[C@H]3N(C)CC2)N(C)CC4", "values": [{"measurement": "IC50", "setting": "D(1A) dopamine receptor", "value": 11.1, "unit": "µM"}, {"measurement": "IC50", "setting": "D(2) dopamine receptor", "value": 2.76, "unit": "µM"}, {"measurement": "Ratio IC50", "setting": "Rattus norvegicus", "value": 4}]}
{"smiles": "COc1ccc2cc1Oc1ccc(cc1)C[C@@H]1c3c(cc(OC)c(O)c3Oc3cc4c(cc3OC)CCN(C)[C@H]4C2)CCN1C", "note": "(racemic)", "values": [{"measurement": "IC50", "setting": "D(1A) dopamine receptor", "value": 15.4, "unit": "µM"}, {"measurement": "IC50", "setting": "D(2) dopamine receptor", "value": 66.4, "unit": "µM"}, {"measurement": "Ratio IC50", "setting": "Rattus norvegicus", "value": 0.2}]}
{"smiles": "COc1ccc(C=O)cc1Oc1ccc(C[C@H]2c3c(cc(OC)c(OC)c3Oc3cc4c(cc3OC)CCN(C)C4=O)CCN2C)cc1", "values": [{"measurement": "IC50", "setting": "D(1A) dopamine receptor", "value": "> 30", "unit": "µM"}, {"measurement": "IC50", "setting": "D(2) dopamine receptor", "value": "> 30", "unit": "µM"}]}
{"smiles": "COc1ccc2cc1Oc1ccc(cc1)C[C@H]1c3cc(c(OC)cc3CCN1C)Oc1c(OC)c(OC)cc3c1[C@@H](C2)N(C)CC3", "values": [{"measurement": "IC50", "setting": "D(1A) dopamine receptor", "value": 33.3, "unit": "µM"}, {"measurement": "IC50", "setting": "D(2) dopamine receptor", "value": 0.67, "unit": "µM"}, {"measurement": "Ratio IC50", "setting": "Rattus norvegicus", "value": 49.6}]}
{"smiles": "COc1cc2c(cc1O)[C@@H](Cc1ccc(OC)c(Oc3ccc(C[C@H]4c5cc(O)c(OC)cc5CCN4C)cc3)c1)N(C)CC2", "values": [{"measurement": "IC50", "setting": "D(1A) dopamine receptor", "value": 5.6, "unit": "µM"}, {"measurement": "IC50", "setting": "D(2) dopamine receptor", "value": 0.027, "unit": "µM"}, {"measurement": "Ratio IC50", "setting": "Rattus norvegicus", "value": 207}]}
{"smiles": "COc1cc2c(cc1OC)[C@@H](Cc1ccc(Oc3cc(C[C@@H]4c5cc(OC)c(OC)cc5CCN4C)ccc3OC)cc1)N(C)CC2", "values": [{"measurement": "IC50", "setting": "D(1A) dopamine receptor", "value": "> 100", "unit": "µM"}, {"measurement": "IC50", "setting": "D(2) dopamine receptor", "value": "> 100", "unit": "µM"}]}
{"smiles": "COc1cc2c(cc1O)[C@@H](Cc1ccc(O)c(Oc3ccc(C[C@H]4c5cc(O)c(OC)cc5CCN4C)cc3)c1)N(C)CC2", "values": [{"measurement": "IC50", "setting": "D(1A) dopamine receptor", "value": 1.04, "unit": "µM"}, {"measurement": "IC50", "setting": "D(2) dopamine receptor", "value": 0.3, "unit": "µM"}, {"measurement": "Ratio IC50", "setting": "Rattus norvegicus", "value": 3.5}]}
{"smiles": "COc1ccc2cc1Oc1ccc(cc1)C[C@H]1c3c(cc(OC)c(OC)c3Oc3cc4c(cc3OC)CCN(C)[C@@H]4C2)CCN1C", "values": [{"measurement": "IC50", "setting": "D(1A) dopamine receptor", "value": 39.1, "unit": "µM"}, {"measurement": "IC50", "setting": "D(2) dopamine receptor", "value": 28.4, "unit": "µM"}, {"measurement": "Ratio IC50", "setting": "Rattus norvegicus", "value": 1.4}]}
{"smiles": "COc1cc2c(cc1OC)[C@@H](Cc1ccc(Oc3cc(C[C@H]4c5cc(OC)c(OC)cc5CCN4C)ccc3OC)cc1)N(C)CC2", "values": [{"measurement": "IC50", "setting": "D(1A) dopamine receptor", "value": 5.64, "unit": "µM"}, {"measurement": "IC50", "setting": "D(2) dopamine receptor", "value": 1.45, "unit": "µM"}, {"measurement": "Ratio IC50", "setting": "Rattus norvegicus", "value": 3.9}]}
{"smiles": "COc1cc2c3cc1Oc1c(O)c(OC)cc4c1[C@H](Cc1ccc(OC)c(c1)-c1cc(ccc1O)C[C@H]3N(C)CC2)N(C)CC4", "values": [{"measurement": "IC50", "setting": "D(1A) dopamine receptor", "value": "> 100", "unit": "µM"}, {"measurement": "IC50", "setting": "D(2) dopamine receptor", "value": 3.18, "unit": "µM"}, {"measurement": "Ratio IC50", "setting": "Rattus norvegicus", "value": 31.4}]}
